Assay results as given in PubChem BioAssay AID540305 (Sanford-Burnham Center for Chemical Genomics, 2011).
Activity calls are given as the source filed them.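 How the source made its calls: active means mean EC50 at or below 20 µM; inactive means the rest.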

Molecular target: CHO-XBP1 luciferase reporter, IRE1-XBP1 activation, luminescence
Test: XBP1 luciferase reporter activation – CHO-XBP1 cells, luminescence, counter-screen for UPR apoptotic arm activator project, SAR follow-up (AID 540305)
Summary of the method: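 Medium – F12 plus 10% FBS · System – CHO cells with IRE1-XBP1 luciferase reporter · Amount – 1000 cells/well · Benchmarks – 10 µg/mL tunicamycin versus DMSO only · Detection – luciferase luminescence using Steady-Glo reagent · Times – overnight plating, 6 h compound treatment at 37 °C · Dosing – dose series, DMSO ≤1%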

EC50 | SMILES
> 80 µM (inactive) | O=C(Nc1ccc(S(=O)(=O)C2CCCCC2)cc1)c1ccc([N+](=O)[O-])o1
> 80 µM (inactive) | O=C(Nc1nc2ccccc2s1)c1cccnc1
> 80 µM (inactive) | O=C(Nc1ccc(S(=O)(=O)N2CCOCC2)cc1)c1cccs1
> 80 µM (inactive) | O=C(Nc1ccc(S(=O)(=O)N2CCNCC2)cc1)c1ccc([N+](=O)[O-])o1
> 80 µM (inactive) | O=C(Nc1nc2ccc(F)cc2s1)c1ccccn1
> 80 µM (inactive) | CC1CCN(S(=O)(=O)c2ccc(NC(=O)c3ccc([N+](=O)[O-])o3)cc2)CC1
> 80 µM (inactive) | CC1(C)CCN(S(=O)(=O)c2ccc(NC(=O)c3ccc([N+](=O)[O-])o3)cc2)CC1
> 80 µM (inactive) | Cc1cc(C)c2nc(NC(=O)c3ccccn3)sc2c1
> 80 µM (inactive) | O=C(Nc1ccc(S(=O)(=O)N2CCOCC2)cc1)c1ccc([N+](=O)[O-])s1
> 80 µM (inactive) | O=C(Nc1nc2c(F)cccc2s1)c1ccccn1
> 80 µM (inactive) | O=C(Nc1ccc(S(=O)(=O)N2CCOCC2)cc1)c1ccc([N+](=O)[O-])cc1
> 80 µM (inactive) | O=C(Nc1ccc(S(=O)(=O)c2ccccc2)cc1)c1ccc([N+](=O)[O-])o1
> 80 µM (inactive) | O=C(Nc1ccc(S(=O)(=O)N2CCOCC2)cc1)c1ccc(Br)o1
> 80 µM (inactive) | O=C(Nc1nc2c(F)cc(F)cc2s1)c1cccnc1
> 80 µM (inactive) | CC1CN(S(=O)(=O)c2ccc(NC(=O)c3ccco3)cc2)CC(C)O1 (stereo unspecified)
> 80 µM (inactive) | O=C(Nc1ccc(S(=O)(=O)N2CCCCC2)cc1)c1ccc([N+](=O)[O-])o1

EC50 | SMILES
> 80 µM (inactive) | Cc1ccc(C(=O)Nc2ccc(S(=O)(=O)N3CCOCC3)cc2)o1
> 80 µM (inactive) | O=C(Nc1ccc(S(=O)(=O)N2CCOCC2)cc1)c1ccc([N+](=O)[O-])o1
> 80 µM (inactive) | O=C(Nc1ccc(S(=O)(=O)N2CCOCC2)cc1)c1ccco1
> 80 µM (inactive) | O=C(Nc1cccc(S(=O)(=O)N2CCOCC2)c1)c1ccco1
> 80 µM (inactive) | O=C(Nc1ccc(S(=O)(=O)N2CCOCC2)cc1)c1ccccc1
> 80 µM (inactive) | O=C(Nc1nc2c(Cl)cc(Cl)cc2s1)c1ccccn1
> 80 µM (inactive) | O=C(Nc1ccc(S(=O)(=O)N2CCCC2)cc1)c1ccc([N+](=O)[O-])o1
> 80 µM (inactive) | O=C(Nc1nc2ccccc2s1)c1ccccn1
> 80 µM (inactive) | O=C(Nc1nc2ccccc2s1)c1ccncc1
> 80 µM (inactive) | O=C(Nc1nc2c(F)cc(F)cc2s1)c1ccccn1
> 80 µM (inactive) | O=C(Nc1ccc(S(=O)(=O)N2CCC(O)CC2)cc1)c1ccc([N+](=O)[O-])o1
> 80 µM (inactive) | Fc1cc(F)c2nc(NCc3ccccn3)sc2c1
> 80 µM (inactive) | O=C(Nc1nc2c(F)cc(F)cc2s1)c1ccncc1
> 80 µM (inactive) | O=C(Nc1nc2c(F)cc(F)cc2s1)c1ccccc1
> 80 µM (inactive) | O=C(Nc1ccc(C(=O)N2CCOCC2)cc1)c1ccco1
